Only a selection was taken, and hits are over-represented in it overall.
INS-1E rescue: INS-1E beta cell protection from cytokine death; protection from cytokine-induced ATP loss, % at 10 µM; INS-1E cytokine-induced death, ATP luminescence, 48 h; normalised: neutral wells 0, positive control 100; 20,000 compounds, 0.1% hits;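 active means mean replicate protection from cytokine-induced ATP loss at least 50% and at least 75% of replicates each reaching 50%; inconclusive means meets only one of the two criteria, mean or replicate share; inactive means fails both the mean and replicate share criteria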
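Test system: INS-1E rat cells | Quantity: 8000 cells per well | Medium: Phenol-red-free RPMI with 5% fetal bovine serum | Reagent: Cytokine cocktail of IFN-γ, TNF-α and IL-1β | Doses: One compound concentration, pin transfer | Timing: 48 h co-treatment, 10 min post-lysis read | Technique: Luminescent ATP assay (CellTiter-Glo)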
T cruzi HTS: blocks T. cruzi growth inside host cells. intracellular Trypanosoma cruzi in host cells, plate reader. activity score (inhibition), % at 5.01 µM. 22,000 compounds, 4.9% hits; in the data active means activity score above about 55%; inconclusive means no clear call, values can overlap the other calls;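 further: parasites and compound incubated about four days before reading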
A1 apoptosis 2: blocks A1, raising caspase activity; MEF A1-2A-BIM cells, caspase-Glo luminescence, 3 h; percent of clofoctol response, DMSO zero; caspase activation, % (concentration not given with the values); 24,000 tested, under 10 active; AID 2465; in the data active means caspase activation above about 5.9%; inconclusive means no clear call, values can overlap the other calls; inactive means below about 2.2%
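Material: mouse embryonic fibroblasts co-expressing A1 and BIM (A1-2A-BIM), primed for A1 dependence / Quantity: 2500 cells/well / Buffer or medium: RPMI-1640 growth medium with 10% FBS / Doses: 50 nL compound per well, pinned / Schedule: 3 h compound exposure at 37 °C / Signal: Caspase-Glo luminescence (DEVD substrate) / Measure: Caspase-3/7 activation, seen as rise in luminescence signal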
Hits are given with their value; – = inactive; ? = inconclusive; · = no result shown.

SMILES	INS-1E rescue	T cruzi HTS	A1 apoptosis 2
C[C@@H]1CN([C@H](C)CO)C(=O)c2cccc(NC(=O)Nc3ccc(C(F)(F)F)cc3)c2O[C@@H]1CN(C)C(=O)Nc1ccc2c(c1)OCO2	–	–	–
C[C@@H]1CN([C@@H](C)CO)C(=O)c2cc(N(C)C)ccc2O[C@@H]1CN(C)Cc1ccc(Cl)c(Cl)c1	–	64	·
C[C@H](CO)N1C[C@H](C)[C@@H](CN(C)Cc2ccccc2)Oc2ccc(NC(=O)Nc3ccc(C(F)(F)F)cc3)cc2CC1=O	·	·	–
C[C@@H]1CN([C@@H](C)CO)C(=O)c2cc(NS(=O)(=O)c3ccc(F)cc3)ccc2O[C@@H]1CN(C)Cc1ccc(Oc2ccccc2)cc1	–	–	·
O=C(CCCCCCC(=O)N/N=C/c1ccc(O)cc1)NO	·	·	–
O=C1O[C@H](c2ccccc2)[C@H](c2ccccc2)N2[C@H]1[C@@H](C(=O)O)[C@]1(C(=O)Nc3ccc(C#CC4(O)CCCCCC4)cc31)[C@H]2c1ccc(O)cc1	·	·	–
C[C@@H]1CN([C@@H](C)CO)C(=O)c2cc(N(C)C)ccc2O[C@@H]1CN(C)Cc1ccc(-c2ccccc2)cc1	–	65	·
C[C@@H]1CCCCO[C@H](CN(C)C(=O)Nc2ccc(C(F)(F)F)cc2)[C@H](C)CN([C@H](C)CO)C(=O)c2cc(NC(=O)c3ccccc3)ccc2O1	·	·	–
C[C@H]1CN([C@@H](C)CO)C(=O)Cc2cc(NC(=O)Cc3cn(C)c4ccccc34)ccc2O[C@@H]1CN(C)Cc1ccc(Cl)c(Cl)c1	·	·	–
C=C(C)[C@@H]1CC=C(/C=N/NC(=O)CCCCC(=O)NO)CC1	–	–	·
C[C@H](CO)N1C[C@H](C)[C@@H](CN(C)Cc2ccc(-c3ccccc3)cc2)Oc2c(NC(=O)CCCCCC(=O)Nc3ccccc3N)cccc2C1=O	–	75.2	–
CC(C)=CCC[C@@H](C)C/C=N/NC(=O)CCCCCCC(=O)O	–	–	–
COc1cc(Cl)c(/C=N/NC(=O)c2ccc(C(=O)NO)cc2)c(Cl)c1OC	–	–	–
O=C(NO)c1cccc(C(=O)N/N=C/c2cc(O)ccc2[N+](=O)[O-])c1	–	–	·
COc1cccc(S(=O)(=O)N(C)C[C@@H]2Oc3ncc(C#Cc4ccccc4)cc3C(=O)N([C@H](C)CO)C[C@@H]2C)c1	·	61.6	–
COc1cccc(NC(=O)N(C)C[C@@H]2OCc3cn(nn3)CCCC(=O)N([C@H](C)CO)C[C@@H]2C)c1	·	–	–
COc1ccc(O)c(/C=N/NC(=O)CCCCCCC(=O)Nc2ccccc2O)c1	–	–	–
C[C@@H]1CN([C@@H](C)CO)C(=O)c2cccc(NC(=O)Nc3ccc(C(F)(F)F)cc3)c2O[C@@H]1CN(C)Cc1ccc2c(c1)OCO2	–	61	–
O=C(CCCCCC(=O)Nc1ccccc1O)N/N=C/c1ccc([N+](=O)[O-])s1	·	·	–
N#Cc1ccc(/C=N/NC(=O)CCCCC(=O)NO)cc1	–	–	–
O=C(CCCCCC(=O)Nc1ccccc1O)N/N=C/c1ccc(O)cc1O	–	–	–
NCCCCCCNC(=O)[C@@H]1C[C@@H]2C(=O)NCC(=O)N2[C@@H]1c1cccc(OCCO)c1	·	·	–
C[C@@H]1CN([C@H](C)CO)C(=O)Cc2cc(NC(=O)NC3CCCCC3)ccc2O[C@H]1CN(C)Cc1ccc(-c2ccccc2)cc1	–	75.0	·
O=C(N/N=C/C(Br)=C/c1ccccc1)c1ccccn1	–	–	·
C[C@H]1CN([C@@H](C)CO)C(=O)c2cccc(NC(=O)Nc3ccc(C(F)(F)F)cc3)c2O[C@H]1CN(C)C(=O)Nc1ccccc1	–	–	–
SMILES	INS-1E rescue	T cruzi HTS	A1 apoptosis 2
O=C(N1CCCCC1)[C@]1(CCS(=O)(=O)c2ccccc2)N=C(c2ccc(OCCCO)cc2)O[C@@H]1c1ccccc1	·	·	–
C[C@H](CO)N1C[C@H](C)[C@H](CN(C)S(=O)(=O)c2ccc(F)cc2)Oc2ncc(C#Cc3ccc(F)cc3)cc2C1=O	·	65.9	–
C[C@@H]1CN([C@H](C)CO)C(=O)Cc2cc(NC(=O)Nc3ccc(C(F)(F)F)cc3)ccc2O[C@@H]1CN(C)Cc1ccc(Cl)c(Cl)c1	–	65	·
COc1ccc(S(=O)(=O)N(C)C[C@H]2Oc3ccc(NC(=O)Nc4ccc(C(F)(F)F)cc4)cc3CC(=O)N([C@@H](C)CO)C[C@H]2C)cc1	–	65	–
C[C@H](CO)N1C[C@H](C)[C@@H](CN(C)Cc2ccc3c(c2)OCO3)Oc2c(NC(=O)Nc3ccc(F)cc3)cccc2C1=O	–	60	–
C[C@@H]1CN([C@H](C)CO)C(=O)Cc2cc(NC(=O)Cc3ccccc3)ccc2O[C@@H]1CN(C)Cc1ccc(Cl)c(Cl)c1	–	76	–
O=C(CCCCC(=O)N/N=C/c1cccc(B(O)O)c1)NO	·	·	–

Source: PubChem BioAssay (Broad Institute)
